In ChEMBL document CHEMBL3785068, “Synthesis and biological evaluation of novel 6,7-dihydro-5H-cyclopenta[d]pyrimidine and 5,6,7,8-tetrahydroquinazoline derivatives as sigma-1 (σ1) receptor antagonists for the treatment of pain” (Bioorg Med Chem Lett, 2016):

Assays:
[1] = test system: Mus musculus; assay: Antinociceptive activity in Kun Ming mouse assessed as inhibition of formalin-induced pain response during phase 2 measured as licking and biting time at 80 mg/kg, ip preincubated with compound for 15 mins followed by formalin injection measured after 15 to 45 mins; assay type: functional
In short: (§1)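 Formalin injected intraplantar into the mouse hind paw. Licking/biting time scored in phase I (0–5 min) and phase II (15–45 min) after 80 mg/kg test dose. At least ten animals per group; mean ± SEM; two-way ANOVA with Newman-Keuls test against vehicle and formalin-alone groups.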

[2] = test system: Mus musculus; assay: Antinociceptive activity in Kun Ming mouse assessed as inhibition of formalin-induced pain response during phase 1 measured as licking and biting time at 80 mg/kg, ip preincubated with compound for 15 mins followed by formalin injection measured up to 5 mins; assay type: functional; in short: as §1
[3] = biological target: Sigma non-opioid intracellular receptor 1 (Cavia porcellus, UniProt Q60492); assay: Displacement of [3H]-(+)-pentazocine from sigma1 receptor in guinea pig brain membrane after 180 mins by liquid scintillation counter; assay type: cell membranes
Sigma non-opioid intracellular receptor 1, sequence (Q60492 whole entry): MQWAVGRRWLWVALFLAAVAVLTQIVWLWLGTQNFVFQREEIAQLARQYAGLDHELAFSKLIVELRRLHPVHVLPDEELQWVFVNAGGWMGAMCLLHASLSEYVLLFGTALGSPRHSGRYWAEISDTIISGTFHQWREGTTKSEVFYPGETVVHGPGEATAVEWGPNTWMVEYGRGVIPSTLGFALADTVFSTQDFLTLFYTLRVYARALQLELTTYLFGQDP

| Compound | Time [1] [s] | Time [2] [s] | Ki [3] [nM] |
| --- | --- | --- | --- |
| Cc1cc(OCCN2CCOCC2)nn1-c1ccc2ccccc2c1 | 55.4 | 16.8 |  |
| CC1CCN(CCCOc2nc(-c3ccc(Cl)cc3)nc3c2CCC3)CC1 |  |  | 21.1 |
| CN(C)CCCOc1nc(-c2ccccc2)nc2c1CCCC2 |  |  | 138 |
